Laboratory results reported in ChEMBL document CHEMBL5247578, “Effective synthesis of benzimidazoles-imidazo[1,2-a]pyrazine conjugates: A comparative study of mono-and bis-benzimidazoles for antitumor activity” (Eur J Med Chem, 2019).

Assays:
[1] = n-Octanol/phosphate buffer partition coefficient, logP of the compound at pH 7.4 incubated for 85 mins by shake-flask method; format: physicochemical
How it was run: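 Octanol–water partition by shake-flask: n-octanol with 0.15 M phosphate buffer pH 7.4 at 10:1 volumes. Buffer-phase absorbance read before mixing, then shaken 50 min and centrifuged at 2500 rpm for 35 min. Buffer absorbance read again; P = (Ai−Af)/Af × Vw/Vo.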

Hs-578T = experiment: Antiproliferative activity against human Hs-578T cells assessed as cell growth inhibition at 10 uM incubated for 48 hrs by sulforhodamine B assay relative to control; format: functional
How it was run: (§1)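 NCI-60 single-dose screen at 10^-5 M. Cells grown in RPMI 1640 with 5% FBS and 2 mM L-glutamine, plated at 5,000–40,000 cells/well, and preincubated 24 h. Drug (DMSO stock) added and incubated 48 h at 37 °C, 5% CO2. Adherent cells fixed with cold TCA, stained with 0.4% SRB in 1% acetic acid, dye solubilized in 10 mM trizma base, A515 read. Percent growth taken against time-zero and untreated control.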

MDA-MB-231 = experiment: Antiproliferative activity against human MDA-MB-231 cells assessed as cell growth inhibition at 10 uM incubated for 48 hrs by sulforhodamine B assay relative to control; format: functional; how it was run: as §1
UO-31 = experiment: Antiproliferative activity against human UO-31 cells assessed as cell growth inhibition at 10 uM incubated for 48 hrs by sulforhodamine B assay relative to control; format: functional; how it was run: as §1
SN12C = experiment: Antiproliferative activity against human SN12C cells assessed as cell growth inhibition at 10 uM incubated for 48 hrs by sulforhodamine B assay relative to control; format: functional; how it was run: as §1
RXF 393 = experiment: Antiproliferative activity against human RXF 393 cells assessed as cell growth inhibition at 10 uM incubated for 48 hrs by sulforhodamine B assay relative to control; format: functional; how it was run: as §1
ACHN = experiment: Antiproliferative activity against human ACHN cells assessed as cell growth inhibition at 10 uM incubated for 48 hrs by sulforhodamine B assay relative to control; format: functional
How it was run: (§2)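 Single-dose NCI-60 prescreen at 10^-5 M. Cells in RPMI 1640 with 5% FBS and 2 mM L-glutamine, seeded 5,000–40,000 cells/well with 24 h preincubation, then drug exposure for 48 h at 37 °C under 5% CO2. Growth read by SRB staining of TCA-fixed cells at 515 nm against time-zero and untreated controls. Negative growth values denote cell kill.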

A498 = experiment: Antiproliferative activity against human A498 cells assessed as cell growth inhibition at 10 uM incubated for 48 hrs by sulforhodamine B assay relative to control; format: functional; how it was run: as §2
786-0 = experiment: Antiproliferative activity against human 786-0 cells assessed as cell growth inhibition at 10 uM incubated for 48 hrs by sulforhodamine B assay relative to control; format: functional; how it was run: as §2
NCI/ADR-RES = experiment: Antiproliferative activity against human NCI/ADR-RES cells assessed as cell growth inhibition at 10 uM incubated for 48 hrs by sulforhodamine B assay relative to control; format: functional; how it was run: as §1
OVCAR-8 = experiment: Antiproliferative activity against human OVCAR-8 cells assessed as cell growth inhibition at 10 uM incubated for 48 hrs by sulforhodamine B assay relative to control; format: functional; how it was run: as §1
UACC-62 = experiment: Antiproliferative activity against human UACC-62 cells assessed as cell growth inhibition at 10 uM incubated for 48 hrs by sulforhodamine B assay relative to control; format: functional; how it was run: as §1
SK-MEL-2 = experiment: Antiproliferative activity against human SK-MEL-2 cells assessed as cell growth inhibition at 10 uM incubated for 48 hrs by sulforhodamine B assay relative to control; format: functional; how it was run: as §1
LOX IMVI = experiment: Antiproliferative activity against human LOX IMVI cells assessed as cell growth inhibition at 10 uM incubated for 48 hrs by sulforhodamine B assay relative to control; format: functional; how it was run: as §1
U-251 = experiment: Antiproliferative activity against human U-251 cells assessed as cell growth inhibition at 10 uM incubated for 48 hrs by sulforhodamine B assay relative to control; format: functional; how it was run: as §1
SNB-75 = experiment: Antiproliferative activity against human SNB-75 cells assessed as cell growth inhibition at 10 uM incubated for 48 hrs by sulforhodamine B assay relative to control; format: functional; how it was run: as §1
SNB-19 = experiment: Antiproliferative activity against human SNB-19 cells assessed as cell growth inhibition at 10 uM incubated for 48 hrs by sulforhodamine B assay relative to control; format: functional; how it was run: as §1
SW-620 = experiment: Antiproliferative activity against human SW620 cells assessed as cell growth inhibition at 10 uM incubated for 48 hrs by sulforhodamine B assay relative to control; format: functional; how it was run: as §1
KM12 = experiment: Antiproliferative activity against human KM12 cells assessed as cell growth inhibition at 10 uM incubated for 48 hrs by sulforhodamine B assay relative to control; format: functional; how it was run: as §1
HCT-15 = experiment: Antiproliferative activity against human HCT-15 cells assessed as cell growth inhibition at 10 uM incubated for 48 hrs by sulforhodamine B assay relative to control; format: functional
How it was run: (§3)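 NCI-60 one-dose prescreen at 10^-5 M. Cells grown in RPMI 1640 with 5% FBS and 2 mM glutamine, preincubated 24 h, then exposed 48 h at 37 °C. Adherent lines TCA-fixed, SRB-stained, A515 read. Growth percent relative to time-zero and control; negative values mean cell kill.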

HCT-116 = experiment: Antiproliferative activity against human HCT-116 cells assessed as cell growth inhibition at 10 uM incubated for 48 hrs by sulforhodamine B assay relative to control; format: functional; how it was run: as §3
NCI-H522 = experiment: Antiproliferative activity against human NCI-H522 cells assessed as cell growth inhibition at 10 uM incubated for 48 hrs by sulforhodamine B assay relative to control; format: functional; how it was run: as §1
NCI-H226 = experiment: Antiproliferative activity against human NCI-H226 cells assessed as cell growth inhibition at 10 uM incubated for 48 hrs by sulforhodamine B assay relative to control; format: functional; how it was run: as §1
HOP-92 = experiment: Antiproliferative activity against human HOP-92 cells assessed as cell growth inhibition at 10 uM incubated for 48 hrs by sulforhodamine B assay relative to control; format: functional; how it was run: as §3
EKVX = experiment: Antiproliferative activity against human EKVX cells assessed as cell growth inhibition at 10 uM incubated for 48 hrs by sulforhodamine B assay relative to control; format: functional; how it was run: as §3
SR = experiment: Antiproliferative activity against human SR cells assessed as cell growth inhibition at 10 uM incubated for 48 hrs by sulforhodamine B assay relative to control; format: functional; how it was run: as §1
MOLT-4 = experiment: Antiproliferative activity against human MOLT-4 cells assessed as cell growth inhibition at 10 uM incubated for 48 hrs by sulforhodamine B assay relative to control; format: functional; how it was run: as §1
HL-60 = experiment: Antiproliferative activity against human HL-60 cells assessed as cell growth inhibition at 10 uM incubated for 48 hrs by sulforhodamine B assay relative to control; format: functional; how it was run: as §3
CCRF-CEM = experiment: Antiproliferative activity against human CCRF-CEM cells assessed as cell growth inhibition at 10 uM incubated for 48 hrs by sulforhodamine B assay relative to control; format: functional; how it was run: as §2
MDA-MB-468 = experiment: Antiproliferative activity against human MDA-MB-468 cells assessed as cell growth inhibition at 10 uM incubated for 48 hrs by sulforhodamine B assay relative to control; format: functional; how it was run: as §1
OVCAR-5 = experiment: Antiproliferative activity against human OVCAR-5 cells assessed as cell growth inhibition at 10 uM incubated for 48 hrs by sulforhodamine B assay relative to control; format: functional; how it was run: as §1

Compound	logD at 1.417 h [1]	inhibition at 10 µM (Hs-578T) [%]	inhibition at 10 µM (MDA-MB-231) [%]	inhibition at 10 µM (UO-31) [%]	inhibition at 10 µM (SN12C) [%]	inhibition at 10 µM (ACHN) [%]	inhibition at 10 µM (786-0) [%]	inhibition at 10 µM (NCI/ADR-RES) [%]	inhibition at 10 µM (UACC-62) [%]	inhibition at 10 µM (SK-MEL-2) [%]	inhibition at 10 µM (LOX IMVI) [%]	inhibition at 10 µM (SNB-75) [%]	inhibition at 10 µM (SNB-19) [%]	inhibition at 10 µM (SW-620) [%]	inhibition at 10 µM (KM12) [%]	inhibition at 10 µM (HCT-15) [%]	inhibition at 10 µM (HCT-116) [%]	inhibition at 10 µM (NCI-H522) [%]	inhibition at 10 µM (NCI-H226) [%]	inhibition at 10 µM (EKVX) [%]	also measured
O=Cc1ccc(-c2cn3ccnc3c(-c3ccc4ncn(C5CCCCC5)c4c3)n2)cc1	1.5	45.5	51.2	82.2	20.7	11.6	46.7	37.4	37.1	27.8	46.9	21.4	14.4	4.21	3.69	49.1	92.6	25.2	0.53	20.9	inhibition at 10 µM (RXF 393): 25%; inhibition at 10 µM (A498): 11.2%; inhibition at 10 µM (OVCAR-8): 44%; inhibition at 10 µM (U-251): 32%; inhibition at 10 µM (HOP-92): 43%; inhibition at 10 µM (SR): 47.5%; inhibition at 10 µM (MOLT-4): 58.7%; inhibition at 10 µM (HL-60): 16.5%; inhibition at 10 µM (CCRF-CEM): 77.9%
Fc1ccc(-c2cn3ccnc3c(-c3ccc4ncn(C5CCCCC5)c4c3)n2)cc1	2.01	17.6	15.8	37.8	3.97	9.02	11.2	0.69	31	9.82	3.5	21	14.2	8.38	3.49	7.59	18	15.5	23.3	10.5	inhibition at 10 µM (MDA-MB-468): 19.5%; inhibition at 10 µM (RXF 393): 24.4%; inhibition at 10 µM (OVCAR-8): 9.54%; inhibition at 10 µM (OVCAR-5): 10.3%; inhibition at 10 µM (U-251): 7.94%; inhibition at 10 µM (HOP-92): 35.2%; inhibition at 10 µM (SR): 20.4%; inhibition at 10 µM (MOLT-4): 25.2%; inhibition at 10 µM (HL-60): 2.03%; inhibition at 10 µM (CCRF-CEM): 33.4%
O=Cc1ccc(-c2cn3ccnc3c(-c3ccc4ncn(Cc5ccccc5)c4c3)n2)cc1	1.88	45.5	51.2	82.2	20.7	11.6	46.7	37.4	37.1	27.8	46.9	21.4	14.4	4.21	3.69	49.1	92.6	25.2	0.53	20.9	inhibition at 10 µM (RXF 393): 25%; inhibition at 10 µM (A498): 11.2%; inhibition at 10 µM (OVCAR-8): 44%; inhibition at 10 µM (U-251): 32%; inhibition at 10 µM (HOP-92): 43%; inhibition at 10 µM (SR): 47.5%; inhibition at 10 µM (MOLT-4): 58.7%; inhibition at 10 µM (HL-60): 16.5%; inhibition at 10 µM (CCRF-CEM): 77.9%
c1ccc2c(-c3cn4ccnc4c(-c4ccc5ncn(C6CCCCC6)c5c4)n3)cccc2c1	1.44	3.62	20.8	23	11.7	6.49	6.33	4.43	16.7	2.3	7.43	16.5	9.08	5.34	11.1	4.46	17.9	19.3	9.45	13.2	inhibition at 10 µM (MDA-MB-468): 10.4%; inhibition at 10 µM (A498): 14%; inhibition at 10 µM (SR): 6.92%; inhibition at 10 µM (MOLT-4): 44.7%; inhibition at 10 µM (HL-60): 38.9%; inhibition at 10 µM (CCRF-CEM): 17.5%
